Test results from ChEMBL document CHEMBL1127826, “Inhibitors of acyl-CoA:cholesterol acyltransferase (ACAT). 7. Development of a series of substituted N-phenyl-N'-[(1-phenylcyclopentyl)methyl]ureas with enhanced hypocholesterolemic activity” (J Med Chem, 1994).
One block for each compound: values may come before it.

Experiments:
[1] = tested on: Rattus norvegicus; experiment: Compound was evaluated in experiment 2 for change in non High density lipoprotein at the doses at 10 (mg/kg) dose; type: functional
How it was run: (§1)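 Chronic model in male Sprague-Dawley rats (200-225 g). Rats were fed chow with peanut oil 5.5%, cholesterol 1.5% and cholic acid ad libitum for 2 weeks. Test article was given by gavage once daily (morning) in the second week, as a CMC/Tween aqueous suspension. Blood was taken by cardiac puncture under ether 24 h after the last dose. Plasma total, HDL and nonHDL cholesterol were measured with an Abbott VP analyzer using dextran sulfate precipitation, reported as mg/dL and % change from control. Controls were cholesterol-fed rats and rats switched to chow in week 2.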

[2] = tested on: Rattus norvegicus; experiment: Compound was evaluated in experiment 2 for non High density lipoproteins at 10 (mg/kg) dose; type: functional
How it was run: (§2)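 Male Sprague-Dawley rats (200-225 g) were fed chow with peanut oil (5.5%), cholesterol (1.5%) and cholic acid (0.5%) ad libitum for 2 weeks. During week 2 they were gavaged daily each morning with compound in aqueous CMC/Tween suspension. Controls were fed the cholesterol diet for 2 weeks, or switched to chow for week 2. Rats were bled by cardiac puncture under ether 24 h post-dose. Plasma HDL-C was measured after dextran sulfate precipitation, along with nonHDL-C. Values are given in mg/dL and as % change from control.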

[3] = tested on: Rattus norvegicus; experiment: Compound was evaluated in experiment 2 for non High density lipoproteins at 1 (mg/kg) dose; type: functional; how it was run: as §2
[4] = tested on: Rattus norvegicus; experiment: Compound was evaluated in experiment 2 for High density lipoproteins at 30 (mg/kg) dose; type: functional; how it was run: as §1
[5] = tested on: Rattus norvegicus; experiment: Compound was evaluated in experiment 2 for Change in total cholesterol at 10 (mg/kg) dose; type: functional; how it was run: as §1
[6] = organism: Rattus norvegicus; experiment: Percent change in total cholesterol in peanut oil (5.5%)-, cholic acid (0.3%)-, Cholesterol (1.5%)-fed rats after a single dose.; type: functional
How it was run: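 Male Sprague-Dawley rats (200-225 g), n=5-7/group, given a single oral dose at 4 p.m. as a suspension in 1.5% CMC/0.2% Tween-20 in water (50 mg/kg); controls received vehicle alone. The rats then had free access to chow with peanut oil, cholesterol and cholic acid. At 8 a.m. next day they were bled by cardiac puncture under ether, and serum total cholesterol was measured as % change versus controls (unpaired two-tailed t-test).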

[7] = tested on: Rattus norvegicus; experiment: Compound was evaluated in experiment 2 for Change in total cholesterol at 30 (mg/kg) dose; type: functional; how it was run: as §1
[8] = tested on: Rattus norvegicus; experiment: Compound was evaluated in experiment 2 for Total cholesterol at 30 (mg/kg) dose; type: functional; how it was run: as §1
[9] = tested on: Rattus norvegicus; experiment: Compound was evaluated in experiment 2 for Total cholesterol at 10 (mg/kg) dose; type: functional; how it was run: as §1
[10] = tested on: Rattus norvegicus; experiment: Compound was evaluated in experiment 2 for High density lipoproteins at 10 (mg/kg) dose; type: functional; how it was run: as §1
[11] = target: T1, Acyl-CoA:cholesterol acyltransferase (Oryctolagus cuniculus, UniProt Q95214); experiment: Tested for in vitro inhibition against Acyl coenzyme A:cholesterol acyltransferase of intestinal microsomes in cholesterol-fed rabbits; design: species or system Microsome
T1 sequence (Q95214 whole entry): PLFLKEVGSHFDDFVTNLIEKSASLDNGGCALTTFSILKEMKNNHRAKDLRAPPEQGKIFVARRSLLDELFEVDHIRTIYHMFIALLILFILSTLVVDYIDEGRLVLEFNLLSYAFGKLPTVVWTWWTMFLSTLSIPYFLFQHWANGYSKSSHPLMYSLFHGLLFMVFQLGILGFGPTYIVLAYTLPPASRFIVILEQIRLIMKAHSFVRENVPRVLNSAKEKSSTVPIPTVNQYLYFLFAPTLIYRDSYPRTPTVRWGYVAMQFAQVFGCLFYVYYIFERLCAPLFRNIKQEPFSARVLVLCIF
How it was run: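 Microsomes were prepared from intestine of cholesterol-fed rabbits. ACAT activity was measured using [1-14C]oleoyl-CoA as substrate. Each determination was run in triplicate.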

[12] = tested on: Rattus norvegicus; experiment: Compound was evaluated in experiment 2 for Change in High density lipoproteins at 10 (mg/kg) dose; type: functional; how it was run: as §1
[13] = tested on: Rattus norvegicus; experiment: Compound was evaluated in experiment 2 for Total cholesterol at 3 (mg/kg) dose; type: functional; how it was run: as §1
[14] = tested on: Rattus norvegicus; experiment: Compound was evaluated in experiment 2 for Change in High density lipoproteins at 3 (mg/kg) dose; type: functional; how it was run: as §1
[15] = tested on: Rattus norvegicus; experiment: Compound was evaluated in experiment 2 for Change in High density lipoproteins at 1 (mg/kg) dose; type: functional; how it was run: as §1
[16] = tested on: Rattus norvegicus; experiment: Compound was evaluated in experiment 2 for non High density lipoproteins at 3 (mg/kg) dose; type: functional; how it was run: as §2
[17] = tested on: Rattus norvegicus; experiment: Compound was evaluated in experiment 2 for High density lipoproteins at 1 (mg/kg) dose; type: functional; how it was run: as §1
[18] = tested on: Rattus norvegicus; experiment: Compound was evaluated in experiment 2 for High density lipoproteins at 3 (mg/kg) dose; type: functional; how it was run: as §1
[19] = tested on: Rattus norvegicus; experiment: Compound was evaluated in experiment 2 for change in non High density lipoprotein at the doses at 30 (mg/kg) dose; type: functional; how it was run: as §2
[20] = Compound was evaluated for the distribution coefficient at pH 7.4; type: physicochemical; conditions: octanol/water
[21] = tested on: Rattus norvegicus; experiment: Compound was evaluated in experiment 2 for Change in total cholesterol at 3 (mg/kg) dose; type: functional; how it was run: as §1
[22] = tested on: Rattus norvegicus; experiment: Compound was evaluated in experiment 2 for Change in High density lipoproteins at 30 (mg/kg) dose; type: functional; how it was run: as §1
[23] = tested on: Rattus norvegicus; experiment: Compound was evaluated in experiment 2 for change in non High density lipoprotein at the doses at 3 (mg/kg) dose; type: functional; how it was run: as §1
[24] = tested on: Rattus norvegicus; experiment: Compound was evaluated in experiment 2 for Total cholesterol at 1 (mg/kg) dose; type: functional; how it was run: as §1
[25] = tested on: Rattus norvegicus; experiment: Compound was evaluated for the percentage change in total cholesterol in peanut oil (5.5%)-cholic acid (0.3%)-cholesterol (1.5%)-fed rat at 30 mg/kg; type: functional
[26] = tested on: Rattus norvegicus; experiment: Compound was evaluated in experiment 2 for non High density lipoproteins at 30 (mg/kg) dose; type: functional; how it was run: as §2
[27] = tested on: Rattus norvegicus; experiment: Compound was evaluated in experiment 2 for change in non High density lipoprotein at the doses at 1 (mg/kg) dose; type: functional, organism-based; how it was run: as §1
[28] = tested on: Rattus norvegicus; experiment: Compound was evaluated in experiment 2 for Change in total cholesterol at 1 (mg/kg) dose; N/C denotes 'No change'; type: functional, organism-based; how it was run: as §1

- IC50 [11]: 0.063 µM
- logD [20]: 4.8
SMILES: CC(C)c1cccc(C(C)C)c1NC(=O)NCC1(c2cccc(CN(C)C)c2)CCCC1 [listing 1 of 2 here]
- Change non HDL-C [1]: -38%
- Non-HDL-C [2]: 177
- Non-HDL-C [3]: 278
- HDL-C [4]: 33
- Change TC [5]: -33%
- Delta TC [6]: -22%
- Change TC [7]: -66%
- TC [8]: 101
- TC [9]: 200
- HDL-C [10]: 23
- Change HDL -C [12]: 77%
- TC [13]: 229
- Change HDL -C [14]: 31%
- Change HDL -C [15]: 8%
- Non-HDL-C [16]: 212
- HDL-C [17]: 14
- HDL-C [18]: 17
- Change non HDL-C [19]: -76%
- Change TC [21]: -23%
- Change HDL -C [22]: 154%
- Change non HDL-C [23]: -25%
- TC [24]: 292
- Delta TC [25]: -55%
- Non-HDL-C [26]: 68

SMILES: CC(C)c1cccc(C(C)C)c1NC(=O)NCC1(c2cccc(CN(C)C)c2)CCCC1 [listing 2 of 2 here]
- Change non HDL-C [27]: No change
- Change TC [28]: No change
